pIC50, pKi: −log10 of the molar value. Blank lines part the entries; values can stand above or below the compound they belong to. Active and inactive are the calls of the source. No cut-off for these calls is given here.
How the values were obtained:
[1] = molecular target: T1, 5-hydroxytryptamine receptor 3A (Homo sapiens, UniProt P46098); assay: Binding affinity to human HT3A receptor
T1 sequence (P46098 whole entry): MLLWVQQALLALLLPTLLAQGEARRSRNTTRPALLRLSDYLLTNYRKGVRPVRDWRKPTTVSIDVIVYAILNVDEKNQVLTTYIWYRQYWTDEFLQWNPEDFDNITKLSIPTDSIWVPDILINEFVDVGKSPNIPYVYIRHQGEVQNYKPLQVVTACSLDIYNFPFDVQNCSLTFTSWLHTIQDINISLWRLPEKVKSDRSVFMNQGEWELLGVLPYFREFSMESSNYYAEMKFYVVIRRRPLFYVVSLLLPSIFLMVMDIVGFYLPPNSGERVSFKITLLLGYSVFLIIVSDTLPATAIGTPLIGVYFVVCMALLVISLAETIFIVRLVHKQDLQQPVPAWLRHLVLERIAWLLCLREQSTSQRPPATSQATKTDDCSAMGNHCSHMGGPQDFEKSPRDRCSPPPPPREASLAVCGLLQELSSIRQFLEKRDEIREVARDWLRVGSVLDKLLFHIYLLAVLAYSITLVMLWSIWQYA

Mus musculus [2] = assay: Cardioprotective effect in po dosed mouse assessed as inhibition of 5-HT-induced bradycardia administered 1 hr prior to 5-HT challenge; format: functional
In short: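 Murine von Bezold–Jarisch reflex assay. Test agents were given orally 1 h before a 0.1 mg/kg 5-HT challenge. Read-out was block of 5-HT-induced transient bradycardia.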

[3] = Intrinsic clearance in human liver microsomes; format: ADME, Microsome
[4] = Bioavailability in rat at 10 mg/kg, po or 1 mg/kg, iv; format: ADME, organism-based; conditions: in vivo
Cytochrome P450 3A4 = Cytochrome P450 3A4 (Homo sapiens, UniProt P08684); assay: Inhibition of human CYP3A4; format: ADME
[5] = molecular target: Voltage-gated inwardly rectifying potassium channel KCNH2 (Homo sapiens, UniProt Q12809); assay: Inhibition of human ERG expressed in HEK cells by patch clamp technique
Homo sapiens = organism: Homo sapiens; assay: Inhibition of human nicotinic acetylcholine receptor at 1 uM
In short: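 Single-concentration screen at 1 µM within a 68-membered off-target receptor panel; inhibition above 50% counted as significant.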

Cytochrome P450 2C19 = Cytochrome P450 2C19 (Homo sapiens, UniProt P33261); assay: Inhibition of human CYP2C19; format: ADME
Mus musculus [6] = organism: Mus musculus; conditions: 1.9 mg/kg
[7] = Inhibition of human CYP450; format: ADME
Mus musculus [8] = organism: Mus musculus; conditions: 0.56 mg/kg

Chain of Voltage-gated inwardly rectifying potassium channel KCNH2 (Q12809 whole entry): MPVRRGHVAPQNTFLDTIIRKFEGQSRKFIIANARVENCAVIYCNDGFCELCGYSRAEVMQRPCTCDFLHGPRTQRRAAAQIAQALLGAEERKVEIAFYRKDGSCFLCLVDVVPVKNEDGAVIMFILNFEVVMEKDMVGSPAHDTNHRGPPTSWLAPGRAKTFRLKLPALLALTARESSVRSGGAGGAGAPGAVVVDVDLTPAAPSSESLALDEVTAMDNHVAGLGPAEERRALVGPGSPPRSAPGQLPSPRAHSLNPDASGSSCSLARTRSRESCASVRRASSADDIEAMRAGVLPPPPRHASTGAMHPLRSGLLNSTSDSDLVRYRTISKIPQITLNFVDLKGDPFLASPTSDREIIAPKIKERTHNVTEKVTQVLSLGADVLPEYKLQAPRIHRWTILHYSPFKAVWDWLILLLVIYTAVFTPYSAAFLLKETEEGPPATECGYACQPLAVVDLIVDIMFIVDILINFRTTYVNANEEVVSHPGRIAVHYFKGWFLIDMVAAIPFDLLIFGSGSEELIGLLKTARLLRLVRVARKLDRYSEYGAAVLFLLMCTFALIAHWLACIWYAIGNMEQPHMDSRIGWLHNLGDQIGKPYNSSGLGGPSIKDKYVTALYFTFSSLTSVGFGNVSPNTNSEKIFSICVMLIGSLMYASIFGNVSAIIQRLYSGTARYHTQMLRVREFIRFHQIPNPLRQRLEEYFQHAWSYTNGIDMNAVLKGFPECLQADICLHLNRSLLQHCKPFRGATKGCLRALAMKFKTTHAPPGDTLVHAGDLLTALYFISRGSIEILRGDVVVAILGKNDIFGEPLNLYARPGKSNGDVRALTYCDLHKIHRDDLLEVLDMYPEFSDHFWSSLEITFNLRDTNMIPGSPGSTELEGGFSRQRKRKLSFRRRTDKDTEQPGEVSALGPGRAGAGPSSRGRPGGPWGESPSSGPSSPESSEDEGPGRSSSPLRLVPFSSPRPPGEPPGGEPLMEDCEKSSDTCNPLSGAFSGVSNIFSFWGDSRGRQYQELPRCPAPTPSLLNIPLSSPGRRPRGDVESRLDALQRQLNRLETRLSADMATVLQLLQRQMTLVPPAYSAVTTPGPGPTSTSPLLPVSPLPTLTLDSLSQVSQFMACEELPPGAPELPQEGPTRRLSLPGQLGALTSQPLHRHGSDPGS
Chain of Cytochrome P450 3A4 (P08684 whole entry): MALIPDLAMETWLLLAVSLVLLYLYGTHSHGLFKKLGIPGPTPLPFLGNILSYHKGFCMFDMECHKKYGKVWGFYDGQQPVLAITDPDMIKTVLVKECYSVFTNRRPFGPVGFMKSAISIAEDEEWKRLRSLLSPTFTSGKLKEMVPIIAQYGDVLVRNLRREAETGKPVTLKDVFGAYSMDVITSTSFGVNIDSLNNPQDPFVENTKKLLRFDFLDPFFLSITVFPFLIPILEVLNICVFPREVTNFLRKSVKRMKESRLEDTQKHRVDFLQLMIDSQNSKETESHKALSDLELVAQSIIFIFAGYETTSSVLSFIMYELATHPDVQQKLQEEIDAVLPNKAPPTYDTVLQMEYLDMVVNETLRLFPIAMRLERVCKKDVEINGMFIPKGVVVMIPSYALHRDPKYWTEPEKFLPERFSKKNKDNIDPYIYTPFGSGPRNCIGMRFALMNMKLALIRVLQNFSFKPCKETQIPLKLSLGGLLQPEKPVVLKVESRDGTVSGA
Chain of Cytochrome P450 2C19 (P33261 whole entry): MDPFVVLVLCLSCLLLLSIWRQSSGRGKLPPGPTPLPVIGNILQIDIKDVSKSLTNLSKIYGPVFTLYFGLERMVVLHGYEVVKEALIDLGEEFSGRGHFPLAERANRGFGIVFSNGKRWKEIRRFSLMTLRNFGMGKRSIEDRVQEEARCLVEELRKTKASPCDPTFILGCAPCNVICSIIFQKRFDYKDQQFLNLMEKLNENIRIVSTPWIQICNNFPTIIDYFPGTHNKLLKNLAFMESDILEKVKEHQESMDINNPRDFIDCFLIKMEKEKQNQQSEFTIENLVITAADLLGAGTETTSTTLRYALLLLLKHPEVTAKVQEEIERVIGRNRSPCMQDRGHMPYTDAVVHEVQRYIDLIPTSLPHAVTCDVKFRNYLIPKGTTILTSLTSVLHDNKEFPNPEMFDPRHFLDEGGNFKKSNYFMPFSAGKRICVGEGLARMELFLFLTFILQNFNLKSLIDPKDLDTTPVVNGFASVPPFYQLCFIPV

Structure (SMILES): C[C@@H]1CN(c2nc3c(C(=O)N[C@@H]4C[C@H]5CCC[C@@H](C4)N5C)cccc3o2)C[C@H](C)O1
pKi [1]: 7.45

Structure (SMILES): CN1[C@@H]2CCC[C@H]1C[C@H](NC(=O)c1cccc3nc(-c4ccccc4)oc13)C2
pKi [1]: 7.39

Structure (SMILES): CN1[C@@H]2CCC[C@H]1C[C@H](NC(=O)c1cccc3nc(-c4ccc(Cl)cc4)oc13)C2
pKi [1]: 7.13

Structure (SMILES): CCN(CC)c1nc2c(C(=O)N[C@@H]3CN4CCC3CC4)cccc2o1
pKi [1]: 7.91

Structure (SMILES): C[C@@H]1CNC[C@@H](C)N1c1nc2c(C(=O)N[C@@H]3C[C@H]4CCC[C@@H](C3)N4C)cccc2o1
pKi [1]: 7.23

Structure (SMILES): COc1ccc(-c2nc3c(C(=O)N[C@@H]4C[C@H]5CCC[C@@H](C4)N5C)cccc3o2)cc1
pKi [1]: 7.73

Structure (SMILES): CC(C)[C@H]1COCCN1c1nc2c(C(=O)N[C@@H]3C[C@H]4CCC[C@@H](C3)N4C)cccc2o1
pKi [1]: 8.30

Structure (SMILES): CN1[C@@H]2CCC[C@H]1C[C@H](NC(=O)c1cccc3oc(-c4ccc(Cl)cc4)nc13)C2
pKi [1]: 7.74

Structure (SMILES): CN1[C@@H]2CCC[C@H]1C[C@H](NC(=O)c1cccc3oc(-c4ccccc4)nc13)C2
pKi [1]: 7.82

microsomal CLint [3]: 5.8 µL/min/mg
bioavailability [4]: 21%
Structure (SMILES): Cc1nccn1CC1CCc2c(c3ccccc3n2C)C1=O (stereo not given) [ONDANSETRON]
ED50 (Mus musculus [2]): 0.54 mg/kg

Structure (SMILES): CN1[C@@H]2CCC[C@H]1C[C@H](NC(=O)c1cccc3nc(-c4ccc(F)cc4)oc13)C2
pKi [1]: 7.02

Structure (SMILES): CN1[C@@H]2CCC[C@H]1C[C@H](NC(=O)c1cccc3oc(C4CC4)nc13)C2
pKi [1]: 8.08
pIC50 (Cytochrome P450 3A4): < 4.30
microsomal CLint [3]: 23.5 µL/min/mg
bioavailability [4]: 32%

Structure (SMILES): CN1[C@@H]2CCC[C@H]1C[C@H](NC(=O)c1cccc3oc(N4CCOCC4)nc13)C2
pKi [1]: 7.40
pIC50 (Cytochrome P450 3A4): < 4.30
microsomal CLint [3]: 1 µL/min/mg
pIC50 [5]: 5.85
bioavailability [4]: 35%
inhibition (Homo sapiens): > 50%

Structure (SMILES): CCC[C@H]1COCCN1c1nc2c(C(=O)N[C@@H]3C[C@H]4CCC[C@@H](C3)N4C)cccc2o1
pKi [1]: 8.41

Structure (SMILES): C[C@@H]1CNC[C@H](C)N1c1nc2c(C(=O)N[C@@H]3C[C@H]4CCC[C@@H](C3)N4C)cccc2o1
pKi [1]: 7.43

Structure (SMILES): O=C(N[C@@H]1CN2CCC1CC2)c1cccc2oc(N3CCOCC3)nc12
pIC50 (Cytochrome P450 3A4): < 4.00
microsomal CLint [3]: 0.6 µL/min/mg
pIC50 [5]: 5.49
bioavailability [4]: 100%

Structure (SMILES): O=C(N[C@@H]1CN2CCC1CC2)c1cccc2oc(C3CC3)nc12
pKi [1]: 7.49
pIC50 (Cytochrome P450 3A4): < 4.00
microsomal CLint [3]: 4.5 µL/min/mg
pIC50 [5]: 6.15
bioavailability [4]: 13%

Structure (SMILES): CC[C@H]1COCCN1c1nc2c(C(=O)N[C@@H]3C[C@H]4CCC[C@@H](C3)N4C)cccc2o1
pKi [1]: 8.34

Structure (SMILES): CNc1nc2c(C(=O)N[C@@H]3CN4CCC3CC4)cccc2o1
pKi [1]: 7.44

Structure (SMILES): C[C@H]1COC[C@H](C)N1c1nc2c(C(=O)N[C@@H]3C[C@H]4CCC[C@@H](C3)N4C)cccc2o1
pKi [1]: 9.22

Structure (SMILES): C[C@H]1CNC[C@H](C)N1c1nc2c(C(=O)N[C@@H]3C[C@H]4CCC[C@@H](C3)N4C)cccc2o1
ED50 (Mus musculus [2]): 0.85 mg/kg
pKi [1]: 8.62
microsomal CLint [3]: < 2 µL/min/mg
pIC50 [5]: 5.19
pIC50 (Cytochrome P450 2C19): 5.85
inhibition (Mus musculus [6]): Active

Structure (SMILES): CC(C)C[C@H]1COCCN1c1nc2c(C(=O)N[C@@H]3C[C@H]4CCC[C@@H](C3)N4C)cccc2o1
pKi [1]: 8.46

Structure (SMILES): CC[C@H]1COC[C@H](C)N1c1nc2c(C(=O)N[C@@H]3C[C@H]4CCC[C@@H](C3)N4C)cccc2o1
pKi [1]: 9.00

Structure (SMILES): CC(C)N(C)c1nc2c(C(=O)N[C@@H]3CN4CCC3CC4)cccc2o1
pKi [1]: 7.18

Structure (SMILES): CN1[C@@H]2CCC[C@H]1C[C@H](NC(=O)c1cccc3oc(N4CCNCC4)nc13)C2
pKi [1]: 7.14

Structure (SMILES): C[C@H]1CNCCN1c1nc2c(C(=O)N[C@@H]3C[C@H]4CCC[C@@H](C3)N4C)cccc2o1
pKi [1]: 7.78

Structure (SMILES): Nc1nc2c(C(=O)N[C@@H]3CN4CCC3CC4)cc(Cl)cc2o1
ED50 (Mus musculus [2]): 0.4 mg/kg
pKi [1]: 8.33
microsomal CLint [3]: 3 µL/min/mg
pIC50 [5]: 5.32
pIC50 [7]: < 4.52
inhibition (Mus musculus [8]): Active

Structure (SMILES): Nc1nc2c(C(=O)N[C@@H]3CN4CCC3CC4)cccc2o1
ED50 (Mus musculus [2]): 1.08 mg/kg
pKi [1]: 7.86
microsomal CLint [3]: < 2 µL/min/mg
pIC50 [7]: < 4.00

Structure (SMILES): CN1[C@@H]2CCC[C@H]1C[C@H](NC(=O)c1cccc3oc(N4CCOC[C@@H]4C(C)(C)C)nc13)C2
pKi [1]: 8.70

microsomal CLint [3]: 3 µL/min/mg
bioavailability [4]: 100%
Structure (SMILES): Cc1[nH]cnc1CN1CCc2c(c3ccccc3n2C)C1=O [ALOSETRON]
ED50 (Mus musculus [2]): 0.02 mg/kg

Structure (SMILES): COc1ccccc1-c1nc2c(C(=O)N[C@@H]3C[C@H]4CCC[C@@H](C3)N4C)cccc2o1
pKi [1]: 7.83
pIC50 (Cytochrome P450 3A4): 5.96
microsomal CLint [3]: 2.8 µL/min/mg
pIC50 [5]: 6.40
bioavailability [4]: 44%

Structure (SMILES): COc1ccc(-c2nc3cccc(C(=O)N[C@@H]4C[C@H]5CCC[C@@H](C4)N5C)c3o2)cc1
pKi [1]: 7.23

Structure (SMILES): COc1ccccc1-c1nc2c(C(=O)N[C@@H]3CN4CCC3CC4)cccc2o1
pKi [1]: 7.33
pIC50 (Cytochrome P450 3A4): < 4.30
microsomal CLint [3]: 10.1 µL/min/mg
pIC50 [5]: 6.70
bioavailability [4]: 100%

Structure (SMILES): CN1[C@@H]2CCC[C@H]1C[C@H](NC(=O)c1cccc3oc(-c4ccc(F)cc4)nc13)C2
pKi [1]: 7.79

Structure (SMILES): CCNc1nc2c(C(=O)N[C@@H]3CN4CCC3CC4)cccc2o1
pKi [1]: 7.44
